Results as given in ChEMBL document CHEMBL3526053, “Species-dependent uptake of glycylsarcosine but not oseltamivir in Pichia pastoris expressing the rat, mouse, and human intestinal peptide transporter PEPT1” (Drug Metab Dispos, 2012).

Molecular target: T1, Solute carrier family 15 member 1 (Rattus norvegicus, UniProt P51574)
T1 sequence (P51574 whole entry): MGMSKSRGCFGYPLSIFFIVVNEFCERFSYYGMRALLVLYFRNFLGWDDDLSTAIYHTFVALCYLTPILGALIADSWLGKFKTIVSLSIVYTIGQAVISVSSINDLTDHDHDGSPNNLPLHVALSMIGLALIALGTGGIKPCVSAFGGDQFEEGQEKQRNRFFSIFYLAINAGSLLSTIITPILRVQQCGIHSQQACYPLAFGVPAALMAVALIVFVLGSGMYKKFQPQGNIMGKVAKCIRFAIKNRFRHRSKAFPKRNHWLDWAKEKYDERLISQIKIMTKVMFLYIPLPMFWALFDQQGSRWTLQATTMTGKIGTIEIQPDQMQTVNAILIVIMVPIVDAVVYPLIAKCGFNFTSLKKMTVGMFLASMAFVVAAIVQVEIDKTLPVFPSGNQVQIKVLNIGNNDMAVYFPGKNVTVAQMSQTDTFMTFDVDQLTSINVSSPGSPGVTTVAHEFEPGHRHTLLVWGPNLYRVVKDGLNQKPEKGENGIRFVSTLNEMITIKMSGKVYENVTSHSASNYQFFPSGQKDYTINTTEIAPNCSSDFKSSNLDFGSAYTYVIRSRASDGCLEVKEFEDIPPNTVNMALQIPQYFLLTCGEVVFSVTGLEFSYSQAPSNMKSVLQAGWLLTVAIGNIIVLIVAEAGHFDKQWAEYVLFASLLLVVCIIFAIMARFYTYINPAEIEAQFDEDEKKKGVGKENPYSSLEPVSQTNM
Assay: Drug uptake in Pichia pastoris GS115 expressing rat recombinant PEPT1 at 5 uM after 30s by dual-channel liquid scintillation counting analysis in presence of glycine relative to control
Assay type: ADME
Conditions: 0.5 min
Summary of the method: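 Rat PEPT1 (pPIC3.5K-rPept1) in GS115 His+Mut+ transformant, methanol-induced 20-24 hr in BMMY at 30°C, washed into 100 mM potassium phosphate pH 6.5. [3H]GlySar final 5.0 µM with inhibitor at 10 mM, 30 sec at 24°C. Counts taken by liquid scintillation after 24 hr standing. Values are vector-subtracted and given as % of buffer control. Mean ± SE, n=3.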

Drug uptake: 91.5%
Compound: [3H]C(C(=O)O)N(C)C(=O)CN (stereo unspecified)
